# Reference: PubChem BioAssay AID504382 (The Scripps Research Institute Molecular Screening Center, 2011)
# Screen size: about 2,500 compounds; about 460 (18%) were called active. Not all results are given here. A number with no mark means an inactive call.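 How the source made its calls: active means mean activation above a cutoff of low control average plus 3 SD from the earlier screen (cut at about 12% in these data); inactive means the rest.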
# Experiment: IANBD-channel fluorescence artefacts in buffer – biochemical, artefact control for cardiac RTF calcium sensitizer project, confirmation (AID 504382)
# Settings: IANBD fluorescence interference counterscreen, EC20 Ca2+, at 7.2 µM, active compounds read high
# Procedure, shortened: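 Medium: MOPS buffer, 190 mM, with KCl, MgCl2, EGTA, NTA, DTT, pH 7.20; Dosing: one dose of 7.2 µM, 0.7% DMSO; Probe or stimulus: calcium at EC20 level, 0.472 mM final; Incubation: 15 min, 25 °C; Evaluation: compound fluorescence interference relative to control well signal range; Signal: fluorescence, 480/540 nm.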
row,Compound,fluorescence artifact activation
1,N#CC(C#N)=Cc1ccc(C=C(C#N)C#N)cc1,0.08%
2,C/C(=N\N1CCCCC1c1cccnc1)c1c(O)n(C2CCCCC2)c(=S)[nH]c1=O (stereo not drawn),13.8% (active)
3,CCCc1cc(=O)oc2cc(OCC(=O)N3C[C@H]4C[C@@H](C3)c3cccc(=O)n3C4)ccc12,36.4% (active)
4,Cc1ccc(/C=C2/Sc3ccc(C(=O)N4CCC5(CC4)OCCO5)cc3NC2=O)cc1,38.7% (active)
5,Nc1c2c(nc3ccccc13)CCN(Cc1ccccc1)C2,26.4% (active)
6,NC(=O)c1c(NC(=O)c2ccc(S(=O)(=O)N(CCCl)CCCl)cc2)sc2c1CCCCC2,0.08%
7,CCOP(=O)(Cc1cc(C#N)oc1C)OCC,0.13%
8,Cc1cccc(-n2c(O)c(/C=C/C=Nc3ccccc3)c(=O)[nH]c2=O)c1,59.9% (active)
9,Cc1cc(Cl)ccc1C(=O)C1CCCN(C2CCSCC2)C1 (stereo not drawn),0%
10,CN1C(=O)C(=Cc2ccc(N3CCOCC3)o2)C(=O)N(C)C1=S,0.02%
11,CCCc1cc(=O)oc2cc(OCC(=O)N3CCC(C(=O)O)(c4ccccc4)CC3)ccc12,0.1%
12,CC(C)c1ccc(N2C(=O)NC(=O)/C(=C/C=C/c3ccco3)C2=O)cc1,-0.06%
13,COc1ccc(-n2c(O)c(/C=C/C=Nc3ccccc3)c(=O)[nH]c2=O)cc1,-0.12%
14,O=C(CN1CCN(c2ccccc2F)CC1)Nc1cccnc1Cl,6.53%
15,CCOCCCNC(=O)C1c2cc(OC)c(OC)cc2C(=O)N2CCCCC12 (stereo not drawn),0.42%
16,COc1cccc2c1C(=O)c1c(O)c3c(c(O)c1C2=O)CC(O)(C(C)=NO)CC3OC1CC(N)C(O)C(C)O1 (stereo not drawn),0.43%
17,O=c1cc(C(F)(F)F)c2cc3c4c(c2o1)CCCN4CCC3,19.7% (active)
18,CN1CCN(Cc2cn(C)c3ccccc23)CC1CCO (stereo not drawn),10.6%
19,COC(=O)C1=C(c2cccc(C#N)c2)C[C@@H]2CC[C@H]1N2C(=O)N1CCOCC1,1.36%
20,COCCOC(=O)c1c(N)n(Cc2ccco2)c2nc3ccccc3nc12,-0.01%

row,Compound,fluorescence artifact activation
1,COc1ccc(CC(=O)N2CCN(C)CC2)cc1OC,0.89%
2,Cn1c(O)c(/C=C/C=Nc2ccccc2)c(=O)n(C)c1=S,5.68%
3,Cc1ccccc1N1C(=O)NC(=O)/C(=C/c2ccc(N3CCOCC3)o2)C1=O,14.1% (active)
4,CN1C(=O)/C(=C\c2ccc(N3CCCCC3)o2)C(=O)NC1=S,0.13%
5,O=c1[nH]c(=O)n(Cc2ccc(F)cc2)c(O)c1/C=N/Nc1ccccc1,6.04%
6,O=C1NC(=O)N(c2ccc3c(c2)OCO3)C(=O)/C1=C\c1ccc(N2CCCCC2)o1,0.37%
7,O=C1NC(=O)C(=Cc2cn(CCOc3ccc4c(c3)OCO4)c3ccccc23)C(=O)N1,1.05%
8,CCC1(C)OC(c2ccccc2)=C/C(=C/C=C2C(=O)NC(=O)NC2=O)O1 (stereo not drawn),4.44%
9,C[C@]12CCC3C(CC[C@H]4C[C@@H](O)[C@H](O)C[C@]34C)C1CC[C@@H]2O (stereo partly drawn),4.4%
10,CC1=C[C@@H]2c3cccc4[nH]cc(c34)C[C@H]2N(C)C1,14.5% (active)
11,CCOCCCn1c(N)c(C(=O)Nc2sc3c(c2C(=O)OC)CCCC3)c2nc3ccccc3nc21,2.92%
12,O=C1NC(=O)N(Cc2ccccc2)C(=O)/C1=C\N1CCCc2ccccc21,2.74%
13,Cc1ccc(C)c(Cn2c(C(=O)O)c(C=O)c3ccccc32)c1,0.2%
14,CCc1ccccc1N1C(=O)/C(=C/c2ccc(N3CCN(C)CC3)o2)C(=O)NC1=S,119% (active)
15,O=Cc1c(C(=O)O)n(Cc2ccc(Cl)cc2)c2ccccc12,0.14%
16,CCN(CC)c1ccc(/C=C2\C(=O)NC(=S)N(c3ccc(OC)cc3OC)C2=O)o1,0.1%
17,CN1CCN(c2ccc(/C=C3\C(=O)NC(=S)N(c4cccc(Br)c4)C3=O)o2)CC1,-0.01%
18,COc1ccc(N2C(=O)/C(=C/c3ccc(N(C)C)o3)C(=O)NC2=S)cc1,92% (active)
19,CCOC(=O)c1cc(CC)sc1/N=C/c1c(O)[nH]c(=S)[nH]c1=O,1.47%
20,CCN1C(=O)C(=Cc2ccc(N3CCOCC3)o2)C(=O)N(CC)C1=S,0.14%

row,Compound,fluorescence artifact activation
1,Cc1cccc(N2C(=O)NC(=O)/C(=C\c3ccc4c(c3)CCCN4Cc3ccccc3)C2=O)c1,0.72%
2,O=C1NC(=S)SC1=Cc1ccc(N(CCCl)CCCl)cc1,-0.09%
3,C#C[C@]1(O)CC[C@H]2[C@@H]3CCC4=Cc5nc6nc7ccccc7n6cc5C[C@]4(C)[C@H]3CC[C@@]21C,0.16%
4,O=c1[nH]c(=S)n(-c2ccc(Br)cc2)c(O)c1C=Nc1ccc(N2CCOCC2)cc1,0.07%
5,OC12CCCCC1C(c1ccccc1)NCC2 (stereo not drawn),0.14%
6,CN1C(=O)/C(=C/c2ccc(N3CCCCCC3)o2)C(=O)NC1=S,1.84%
7,O=C(O)C1=CC2c3ccccc3C1c1ccccc12,0.01%
8,CN1C(=O)C(=Cc2sc(=O)n(-c3ccccc3)c2N2CCCCC2)C(=O)N(C)C1=O,-0.07%
9,C=Cn1ccnc1P(=S)(c1nccn1C=C)c1nccn1C=C,6.72%
10,Cn1cc(C=C(C#N)C#N)c2ccccc21,20% (active)
11,C=CCN1C(=O)/C(=C\c2ccc(N3CCOCC3)o2)C(=O)NC1=S,0.23%
12,CCC(CO)NC(=O)C1C=C2c3cccc4[nH]cc(c34)CC2N(C)C1 (stereo not drawn),1.39%
13,Cc1ccc(N2C(=O)NC(=O)/C(=C\c3ccoc3)C2=O)cc1,0.07%
14,CCCCN1C(=O)NC(=O)C2(Cc3ccccc3N3CCOCC32)C1=O (stereo not drawn),-0.11%
15,CN1C(=O)C(=Cc2ccc(N3CCOCC3)o2)C(=O)N(C)C1=O,16.2% (active)
16,CC(C)n1c(=O)c(C=Nc2cccc([N+](=O)[O-])c2)c(O)n(CCc2ccccc2)c1=O,1.6%
17,Cc1cc(N(CCCl)CCCl)ccc1C=Cc1ccncn1,3.44%
18,Cc1cc(C)c(Cn2c(C(=O)O)c(C=O)c3ccccc32)c(C)c1,0.05%
